Our source for the Ki and Activity values is ChEMBL document CHEMBL1255218, “Development of molecular probes for the human 5-HT(6) receptor” (J Med Chem, 2010).

pKi: −log10 of the molar value. Active and inactive are the calls of the source. No cut-off for these calls is given here. Bounds are passed on as bounds.

As a reminder, the pKi is the Ki on a negative log10 scale, so that one unit is a factor of ten. High values mean a small Ki, low ones a large Ki.

For test [1], the target named is T1, 5-hydroxytryptamine receptor 6 (Homo sapiens, UniProt P50406). The experiment in a line: Displacement of [3H]LSD from human 5HT6 receptor expressed in HEK293 cells. It counts as cell-based. The procedure, abridged: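 Membranes from HEK-293 cells stably expressing human 5-HT6R, in 50 mM Tris-HCl, 10 mM MgCl2, 0.5 mM EDTA, pH 7.4. Incubated 60 min at 37 °C with 2.5 nM [3H]LSD and competitor (10^-5 to 10^-10 M). Nonspecific binding defined with 100 μM serotonin. Filtered on 0.5% PEI-soaked filters; scintillation count. Ki by Cheng-Prusoff; 2-4 experiments in triplicate.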
T1 sequence (P50406 whole entry): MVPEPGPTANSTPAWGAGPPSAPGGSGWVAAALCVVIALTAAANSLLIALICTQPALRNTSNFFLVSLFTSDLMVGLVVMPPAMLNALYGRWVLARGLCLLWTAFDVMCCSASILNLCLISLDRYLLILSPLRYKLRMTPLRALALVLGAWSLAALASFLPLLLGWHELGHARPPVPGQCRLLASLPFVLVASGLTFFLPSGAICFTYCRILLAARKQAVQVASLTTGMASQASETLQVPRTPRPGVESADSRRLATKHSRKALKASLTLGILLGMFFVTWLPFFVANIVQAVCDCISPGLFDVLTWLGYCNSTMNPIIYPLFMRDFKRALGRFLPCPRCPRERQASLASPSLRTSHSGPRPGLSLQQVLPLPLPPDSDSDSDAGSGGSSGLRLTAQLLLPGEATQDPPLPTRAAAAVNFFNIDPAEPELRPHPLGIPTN
For orientation: In a radioligand displacement assay an active substance lowers the binding of a labelled ligand.

Test [2] addresses T1, 5-hydroxytryptamine receptor 6. The experiment in a line: Binding affinity to human 5HT6 receptor expressed in COS7 cells assessed as emission fluorescence intensity. In kind it is cell-based. The note with it: COS-7.
For test [3] the target is unchanged. The test can be described thus: Binding affinity to human 5HT6 receptor assessed as emission fluorescence intensity.

For the compound `COc1ccc(NS(=O)(=O)c2sc3ccc(Cl)cc3c2C)cc1N1CCN(CCCCCCCCNS(=O)(=O)c2cccc3c(N(C)C)cccc23)CC1`, the negative logarithm of the Ki (pKi) in test [1] was 6.35. Also, the Activity in test [2] was more than 1000 a.u.
The like results for `Cc1c(S(=O)(=O)Nc2ccc(OCCCCCCCCNS(=O)(=O)c3cccc4c(N(C)C)cccc34)c(N3CCNCC3)c2)sc2ccc(Cl)cc12` were, in that order, 6.13 and 700 a.u.
The like results for `COc1ccc(NS(=O)(=O)c2cccc3c(N(C)C)cccc23)cc1N1CCN(CCCCCCCCNS(=O)(=O)c2cccc3c(N(C)C)cccc23)CC1` were, in that order, 6.71 and 450 a.u.
For `COc1ccc(NS(=O)(=O)c2cccc3c(N(C)C)cccc23)cc1N1CCN(CCCCNS(=O)(=O)c2cccc3c(N(C)C)cccc23)CC1`, in that order: 6.76 and more than 1000 a.u.
Compound `COc1ccc(N(S(=O)(=O)c2cccc3c(N(C)C)cccc23)S(=O)(=O)c2cccc3c(N(C)C)cccc23)cc1N1CCNCC1` showed a negative-log Ki (pKi) in test [1] of 6.87. In test [2], the Activity stood at 35 a.u.
As to `COc1ccc(N(CCCCCCCCNS(=O)(=O)c2cccc3c(N(C)C)cccc23)S(=O)(=O)c2sc3ccc(Cl)cc3c2C)cc1N1CCNCC1`, the pKi in test [1] is 6.67. Moreover, the Activity in test [2] is more than 1000 a.u.
For `COc1ccc(NS(=O)(=O)c2cccc3c(N(C)C)cccc23)cc1N1CCNCC1`, in that order: 8.10 and 52 a.u.
In test [1], `COc1ccc(NS(=O)(=O)c2ccc(-c3ncc(-c4ccc(N(C)C)cc4)o3)cc2)cc1N1CCNCC1` gave a pKi of 6.28. For the same compound, in test [3], the result was inactive.
`COc1ccc(N(S(=O)(=O)c2sc3ccc(Cl)cc3c2C)S(=O)(=O)c2cccc3c(N(C)C)cccc23)cc1N1CCNCC1`: in test [1], the pKi is 7.57. Further, the Activity in test [2] worked out at 19 a.u.
The compound `COc1ccc(NS(=O)(=O)c2sc3ccc(Cl)cc3c2C)cc1N1CCN(S(=O)(=O)c2cccc3c(N(C)C)cccc23)CC1` had a pKi in test [1] of 6.78. Also, the Activity in test [2] was 730 a.u.
The like results for `COc1ccc(NS(=O)(=O)c2cccc3c(N(C)C)cccc23)cc1N1CCN(CCCCCCNS(=O)(=O)c2cccc3c(N(C)C)cccc23)CC1` were, in that order, 6.26 and 287 a.u.
The like results for `COc1ccc(NS(=O)(=O)c2sc3ccc(Cl)cc3c2C)cc1N1CCN(CCCCCCNS(=O)(=O)c2cccc3c(N(C)C)cccc23)CC1` were, in that order, 6.58 and more than 1000 a.u.
For `COc1ccc(N(CCCCNS(=O)(=O)c2cccc3c(N(C)C)cccc23)S(=O)(=O)c2sc3ccc(Cl)cc3c2C)cc1N1CCNCC1`, in that order: 6.13 and 221 a.u.
In test [1], `COc1ccc(NS(=O)(=O)c2sc3ccc(Cl)cc3c2C)cc1N1CCN(CCCCCCNC(=O)CCCC[C@@H]2SC[C@@H]3NC(=O)N[C@@H]32)CC1` had a pKi of 7.05.
